Laboratory results from ChEMBL document CHEMBL3576792, “Enhancement of antibiotic activity against multidrug-resistant bacteria by the efflux pump inhibitor 3,4-dibromopyrrole-2,5-dione isolated from a Pseudoalteromonas sp” (J Nat Prod, 2015).
The source made the active and inactive calls. No cut-off for these calls is given here.

Key:
Escherichia coli [1] = assay: Potentiation of levofloxacin-induced antibacterial activity Escherichia coli AG102 overexpressing AcrAB-TolC MIC by p-iodonitrotetrazolium chloride colorimetric assay; assay type: functional
Escherichia coli K-12 [2] = assay: Inhibition of AcrAB-TolC pump in Escherichia coli K-12 AG100 assessed as […] at 0.06 ug/ml after 60 mins by accumulation assay
How it was run: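 AG100 (wild-type K-12) or AG100A (ΔacrAB) grown in Luria broth at 37 °C and 200 rpm to OD600 1.0, PBS-washed, diluted to OD600 0.3. Cells given 2.5 μM H33342 with 22 mM glucose at 37 °C for ~30 min until stable, then compound (0.06–64 μg/mL) added. Fluorescence (Ex 350/Em 460) read for 60 min, background subtracted. Final 4 time points averaged; one-way ANOVA/Dunnett vs Hoechst-only; n = 8.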

Escherichia coli [3] = assay: Potentiation of oxacillin-induced antibacterial activity Escherichia coli transformed with plasmid carrying MG1655 deltaBC/pABM assessed as oxacillin MIC by p-iodonitrotetrazolium chloride colorimetric assay; assay type: functional, organism-based
How it was run: (§1)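 Checkerboard microdilution in Mueller-Hinton broth: two-fold dilutions of antibiotic crossed with dilutions of test compound above, at and below their MICs. Growth was read by INT colorimetric assay, with MIC as the lowest concentration showing no visible growth. FICs and FIC index were derived from these MICs. ΔBC/pABM and ΔBC/pXYM strains were grown with 100 μg/mL ampicillin and 1 mM IPTG.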

Escherichia coli [4] = assay: Potentiation of oxacillin-induced antibacterial activity Escherichia coli transformed with plasmid carrying MG1655 deltaBC/pABM by p-iodonitrotetrazolium chloride colorimetric assay; assay type: functional, organism-based; how it was run: as §1
Escherichia coli [5] = assay: Potentiation of piperacillin-induced antibacterial activity Escherichia coli transformed with plasmid carrying MG1655 deltaBC/pXYM assessed as piperacillin MIC by p-iodonitrotetrazolium chloride colorimetric assay; assay type: functional; how it was run: as §1
Escherichia coli [6] = assay: Potentiation of ciprofloxacin-induced antibacterial activity Escherichia coli transformed with plasmid carrying MG1655 deltaBC/pXYM by p-iodonitrotetrazolium chloride colorimetric assay; assay type: functional
Escherichia coli [7] = assay: Potentiation of ciprofloxacin-induced antibacterial activity Escherichia coli transformed with plasmid carrying MG1655 deltaBC/pXYM assessed as ciprofloxacin MIC by p-iodonitrotetrazolium chloride colorimetric assay; assay type: functional; how it was run: as §1
Escherichia coli K-12 [8] = assay: Inhibition of AcrAB-TolC pump in Escherichia coli K-12 AG100 assessed as increase in intracellular H33342 fluorescence at 0.06 ug/ml after 60 mins by efflux inhibition assay; assay type: cell-based
How it was run: (§2)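 AG100 (wild-type K-12) or AG100A (ΔacrAB) cells were grown in Luria broth at 37 °C and 200 rpm to OD600 1.0, PBS-washed and diluted to OD600 0.3. Cells took up 2.5 μM Hoechst 33342 with 22 mM glucose at 37 °C for about 30 min, then compound (0.06–64 μg/mL) or PAβN (15.6 μg/mL) was added. Fluorescence (Ex 350/Em 460 nm) was followed for 60 min and corrected for background. The last four time points were compared to dye-only control by ANOVA with Dunnett's test, run in duplicate.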

Escherichia coli [9] = assay: Potentiation of ciprofloxacin-induced antibacterial activity Escherichia coli transformed with plasmid carrying MG1655 deltaBC/pABM by p-iodonitrotetrazolium chloride colorimetric assay; assay type: functional
Escherichia coli K-12 [10] = assay: Inhibition of AcrAB-TolC pump in Escherichia coli K-12 AG100 assessed as increase in intracellular H33342 fluorescence at 4 ug/ml after 60 mins by efflux inhibition assay; assay type: cell-based
How it was run: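 Washed AG100 cells loaded for 60 min with 2.5 μM H33342 plus compound (no glucose, 25 °C). They were then pelleted, resuspended in ice-cold PBS and re-exposed to the same compound concentrations with or without glucose at 37 °C. Fluorescence (Ex 350/Em 460) followed for 30 min, no-glucose values subtracted, data normalized to loaded cells.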

Escherichia coli [11] = assay: Inhibition of AcrAB-TolC pump in Escherichia coli AG100 assessed as increase in intracellular H33342 fluorescence at >= 1 ug/ml after 60 mins by efflux inhibition assay; assay type: cell-based; how it was run: as §2
Escherichia coli [12] = assay: Potentiation of tetracycline-induced antibacterial activity Escherichia coli AG102 overexpressing AcrAB-TolC assessed as tetracycline MIC by p-iodonitrotetrazolium chloride colorimetric assay; assay type: functional; how it was run: as §1
Escherichia coli [13] = assay: Potentiation of erythromycin-induced antibacterial activity Escherichia coli transformed with plasmid carrying MG1655 deltaBC/pABM assessed as erythromycin MIC by p-iodonitrotetrazolium chloride colorimetric assay; assay type: functional; how it was run: as §1
Escherichia coli [14] = assay: Potentiation of kanamycin-induced antibacterial activity Escherichia coli transformed with plasmid carrying MG1655 deltaBC/pXYM by p-iodonitrotetrazolium chloride colorimetric assay; assay type: functional
Escherichia coli [15] = assay: Potentiation of oxacillin-induced antibacterial activity Escherichia coli transformed with plasmid carrying MG1655 deltaBC/pXYM assessed as oxacillin MIC by p-iodonitrotetrazolium chloride colorimetric assay; assay type: functional; how it was run: as §1
Escherichia coli [16] = assay: Potentiation of levofloxacin-induced antibacterial activity Escherichia coli AG102 overexpressing AcrAB-TolC assessed as levofloxacin MIC by p-iodonitrotetrazolium chloride colorimetric assay; assay type: functional; how it was run: as §1
Escherichia coli [17] = assay: Effect on intracellular H33342 accumulation in Escherichia coli AG100A delta acrAB mutant at 1 ug/ml after 60 mins by accumulation assay; assay type: functional
How it was run: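 Cells grown in Luria broth at 37 °C, 200 rpm to OD600 1.0, then washed twice in PBS and diluted in glucose-free PBS to OD600 0.3. H33342 was used at 2.5 μM with 22 mM glucose at 37 °C and allowed to accumulate for ~30 min. Compound was then added and fluorescence (Ex 350/Em 460 nm) followed for 60 min. Values are the mean RFU of the final 4 min, after media-plus-compound background was subtracted. Run in duplicate, n = 8.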

Escherichia coli [18] = assay: Potentiation of piperacillin-induced antibacterial activity Escherichia coli transformed with plasmid carrying MG1655 deltaBC/pABM assessed as piperacillin MIC by p-iodonitrotetrazolium chloride colorimetric assay; assay type: functional, organism-based; how it was run: as §1
Escherichia coli [19] = assay: Potentiation of tetracycline-induced antibacterial activity Escherichia coli transformed with plasmid carrying MG1655 deltaBC/pXYM assessed as tetracycline MIC by p-iodonitrotetrazolium chloride colorimetric assay; assay type: functional; how it was run: as §1

O=C1NC(=O)C(Br)=C1Br
fractional inhibitory concentration index (FICI) (Escherichia coli [1]): 0.36
RFU (Escherichia coli K-12 [2]): 758
MIC (Escherichia coli [3]): inactive
fractional inhibitory concentration index (FICI) (Escherichia coli [4]): inactive
MIC (Escherichia coli [5]): 256 µg/mL
fractional inhibitory concentration index (FICI) (Escherichia coli [6]): 0.19
MIC (Escherichia coli [7]): 32 µg/mL
RFU (Escherichia coli K-12 [8]): -422
fractional inhibitory concentration index (FICI) (Escherichia coli [9]): 0.75
RFU (Escherichia coli K-12 [10]): -101
inhibition (Escherichia coli [11]): Active
MIC (Escherichia coli [12]): 64 µg/mL
MIC (Escherichia coli [13]): 64 µg/mL
fractional inhibitory concentration index (FICI) (Escherichia coli [14]): 0.75
MIC (Escherichia coli [15]): 64 µg/mL
MIC (Escherichia coli [16]): 128 µg/mL
RFU (Escherichia coli [17]): 1070
MIC (Escherichia coli [18]): inactive
MIC (Escherichia coli [19]): 8 µg/mL
